Where two headings read alike, the source gives them in different places.
What was measured:
pBR322 plasmid DNA = test: DNA nicking assay; assay type: biochemical; details: with Fenton's reagent; 10 µg/mL
In short: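 pBR322 supercoiled plasmid (2 µL of a 50 µg/100 µL stock) mixed with 10 µL Fenton's reagent (80 mM FeCl₃, 30 mM H₂O₂, 50 mM ascorbic acid) and test compound (2–10 µg/mL) in water to 20 µL. Incubated for 30 min at 37 °C, then run on 1% agarose gel. Form I, II and III percentages were derived by densitometry. Water replaced Fenton's reagent as the negative control, and rutin served as the positive control.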

S. Typhimurium TA100 = details: highest dose 250 μg/100 μL, cited from earlier work
MRSA = test: Kirby-Bauer disc diffusion; assay type: cell-based, methicillin-resistant Staphylococcus aureus; details: Staphylococcus aureus
In short: (§1)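 Kirby-Bauer method. Mueller Hinton agar plates were seeded with the test bacteria. Discs carrying 30 µg of test compound were placed on the surface and left to diffuse for 30 min at 4 °C. Plates were incubated at 37 °C, and inhibition zones were measured in mm.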

S. Typhimurium TA98 = details: highest dose 250 μg/100 μL, ref Sharma et al.[46]; cited from earlier work
VRE = test: Kirby-Bauer disc diffusion; assay type: cell-based, Vancomycin-resistant Enterococcus; details: HFM-2P, teicoplanin 30 µg/disc
In short: as §1

Compound: C[C@@H]1O[C@@H](OC[C@H]2O[C@@H](Oc3c(-c4ccc(O)c(O)c4)oc4cc(O)cc(O)c4c3=O)[C@H](O)[C@@H](O)[C@@H]2O)[C@H](O)[C@H](O)[C@H]1O [Rutin, rutin]
- Form I (supercoiled) DNA (pBR322 plasmid DNA): 54.72%
- Form II DNA (pBR322 plasmid DNA): 45.27%

Compound: CC1OC(n2ccc(NC(=O)c3ccc(N)cc3)nc2=O)CCC1OC1OC(C)C(N(C)C)C(O)C1O (stereo not shown) [plicacetin]
- Antimutagenic activity (S. Typhimurium TA100; ref Devi et al.[33]): 41.10–88.53%

Compound: CN[C@H](CC(C)C)C(=O)N[C@H]1C(=O)N[C@@H](CC(N)=O)C(=O)N[C@H]2C(=O)N[C@H]3C(=O)N[C@H](C(=O)N[C@H](C(=O)O)c4cc(O)cc(O)c4-c4cc3ccc4O)[C@H](O)c3ccc(c(Cl)c3)Oc3cc2cc(c3O[C@@H]2O[C@H](CO)[C@@H](O)[C@H](O)[C@H]2O[C@H]2C[C@](C)(N)[C@H](O)[C@H](C)O2)Oc2ccc(cc2Cl)[C@H]1O [vancomycin]
- zone of inhibition at 30 µg/disc (MRSA): 18 mm

Compound: salvianolic acid B
- Antimutagenic activity (S. Typhimurium TA98): 47.87–88.11%
- Antimutagenic activity (S. Typhimurium TA100; ref Sharma et al.[46]): 41.10–88.53%

Compound: teicoplanin
- Zone of inhibition (VRE): 15 mm
